Data: ChEMBL document CHEMBL3992547, “Antimicrobial activity of rhodanine-3-acetic acid derivatives” (Bioorg Med Chem, 2017)
Converted amounts (≈) assume the structure as drawn. The source made the active and inactive calls. The calls are words filed in the database; no cut-off is given here.

Columns and labels:
[1] = test system: Mycobacterium tuberculosis; test: Antimycobacterial activity against Mycobacterium tuberculosis H37Rv 331/88 measured after 21 days by micromethod; assay type: functional; settings: H37Rv 331/88, 504 h
Klebsiella pneumoniae [2] = test: Antibacterial activity against ESBL positive Klebsiella pneumoniae J 14368/08 up to 500 uM incubated for 24 to 48 hrs under dark condition by microdilution broth assay; assay type: functional
How it was run: (§1)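 Broth microdilution per M07-A07, modified, in Mueller-Hinton broth adjusted to pH 7.4 (±0.2). Inoculum is prepared in sterile water to McFarland 0.5 (1.5 × 10⁸ CFU/mL). Plates are incubated in the dark at 35 °C in humid air. MIC is read after 24 and 48 h as at least 95% growth reduction versus control (IC₉₅).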

Lichtheimia corymbifera = test: Antifungal activity against Absidia corymbifera 272 after 24 to 48 hrs hrs by microdilution broth assay; assay type: functional
How it was run: (§2)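 Broth microdilution per CLSI M27-A3 and M38-A2 in RPMI 1640 with glutamine, buffered to pH 7.0 with MOPS. Compounds are diluted in DMSO. Final inoculum is 5 × 10³ CFU/mL for yeasts and 0.5–5 × 10⁴ CFU/mL for moulds. Plates are incubated in the dark at 35 °C in humid air and read visually and/or at 540 nm after 24 and 48 h. MIC is ≥80% growth reduction (IC₈₀) for yeasts and ≥50% (IC₅₀) for filamentous fungi.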

Mycobacterium kansasii [3] = test: Antimycobacterial activity against Mycobacterium kansasii isolate 235/80 after 14 days by micromethod; assay type: functional; settings: isolate 235/80, 336 h
Staphylococcus aureus [4] = test: Antibacterial activity against Staphylococcus aureus CCM 4516/08 incubated for 24 hrs under dark condition by microdilution broth assay; assay type: functional; settings: CCM 4516/08, 24 h; how it was run: as §1
Escherichia coli [5] = test: Antibacterial activity against Escherichia coli CCM 4517 incubated for 48 hrs under dark condition by microdilution broth assay; assay type: functional; settings: CCM 4517, 48 h; how it was run: as §1
Mycobacterium kansasii [6] = test: Antimycobacterial activity against Mycobacterium kansasii isolate 6509/96 after 21 days by micromethod; assay type: functional; settings: isolate 6509/96, 504 h
Mycobacterium kansasii [7] = test: Antimycobacterial activity against Mycobacterium kansasii isolate 235/80 after 7 days by micromethod; assay type: functional; settings: isolate 235/80, 168 h
Staphylococcus aureus [8] = test: Antibacterial activity against methicillin-resistant Staphylococcus aureus H 5996/08 incubated for 48 hrs under dark condition by microdilution broth assay; assay type: functional; settings: H 5996/08, 48 h
How it was run: (§3)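 Microdilution broth method modified per M07-A07, in Mueller-Hinton broth adjusted to pH 7.4 (±0.2). Inoculum made in sterile water to 0.5 McFarland (1.5 × 10⁸ CFU/mL). Plates incubated in the dark at 35 °C in a humid atmosphere, with reads at 24 and 48 h. MIC taken as at least 95% growth reduction (IC₉₅) versus control.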

Klebsiella pneumoniae [9] = test: Antibacterial activity against Klebsiella pneumoniae D 11750/08 up to 500 uM incubated for 24 to 48 hrs under dark condition by microdilution broth assay; assay type: functional; how it was run: as §1
Pseudomonas aeruginosa = test: Antibacterial activity against Pseudomonas aeruginosa CCM 1961 up to 500 uM incubated for 24 to 48 hrs under dark condition by microdilution broth assay; assay type: functional; how it was run: as §1
Staphylococcus aureus [10] = test: Antibacterial activity against methicillin-resistant Staphylococcus aureus H 5996/08 incubated for 24 hrs under dark condition by microdilution broth assay; assay type: functional; settings: H 5996/08, 24 h; how it was run: as §3
Mycobacterium kansasii [11] = test: Antimycobacterial activity against Mycobacterium kansasii isolate 6509/96 after 7 days by micromethod; assay type: functional; settings: isolate 6509/96, 168 h
[12] = test system: Staphylococcus epidermidis; test: Antibacterial activity against Staphylococcus epidermidis H 6966/08 incubated for 24 hrs under dark condition by microdilution broth assay; assay type: functional; settings: H 6966/08, 24 h; how it was run: as §1
Mycobacterium avium [13] = test: Antimycobacterial activity against Mycobacterium avium 330/88 measured after 21 days by micromethod; assay type: functional; settings: 330/88, 504 h
[14] = test system: Staphylococcus epidermidis; test: Antibacterial activity against Staphylococcus epidermidis H 6966/08 incubated for 48 hrs under dark condition by microdilution broth assay; assay type: functional; settings: H 6966/08, 48 h; how it was run: as §1
Enterococcus [15] = test: Antibacterial activity against Enterococcus sp. J 14365/08 incubated for 48 hrs under dark condition by microdilution broth assay; settings: J 14365/08, 48 h
Escherichia coli [16] = test: Antibacterial activity against Escherichia coli CCM 4517 incubated for 24 hrs under dark condition by microdilution broth assay; assay type: functional; settings: CCM 4517, 24 h; how it was run: as §1
Pichia kudriavzevii = test: Antifungal activity against Candida krusei E28 after 24 to 48 hrs hrs by microdilution broth assay; assay type: functional; how it was run: as §2
Staphylococcus aureus [17] = test: Antibacterial activity against Staphylococcus aureus CCM 4516/08 incubated for 48 hrs under dark condition by microdilution broth assay; assay type: functional; settings: CCM 4516/08, 48 h; how it was run: as §1
[18] = test system: Mycobacterium tuberculosis; test: Antimycobacterial activity against Mycobacterium tuberculosis H37Rv 331/88 measured after 14 days by micromethod; assay type: functional; settings: H37Rv 331/88, 336 h
Enterococcus [19] = test: Antibacterial activity against Enterococcus sp. J 14365/08 incubated for 24 hrs under dark condition by microdilution broth assay; settings: J 14365/08, 24 h
[20] = Solubility of the compound in Sula's semisynthetic medium up to 1 mM; assay type: physicochemical
Mycobacterium avium [21] = test: Antimycobacterial activity against Mycobacterium avium 330/88 measured after 14 days by micromethod; assay type: functional; settings: 330/88, 336 h
Mycobacterium kansasii [22] = test: Antimycobacterial activity against Mycobacterium kansasii isolate 6509/96 after 14 days by micromethod; assay type: functional; settings: isolate 6509/96, 336 h
Mycobacterium kansasii [23] = test: Antimycobacterial activity against Mycobacterium kansasii isolate 235/80 after 21 days by micromethod; assay type: functional; settings: isolate 235/80, 504 h

Compound | MIC [1] | Activity (Klebsiella pneumoniae [2]) | Activity (Lichtheimia corymbifera) | MIC (Mycobacterium kansasii [3]) | MIC95 (Staphylococcus aureus [4]) | MIC95 (Escherichia coli [5]) | MIC (Mycobacterium kansasii [6]) | MIC (Mycobacterium kansasii [7]) | MIC95 (Staphylococcus aureus [8]) | Activity (Klebsiella pneumoniae [9]) | Activity (Pseudomonas aeruginosa) | MIC95 (Staphylococcus aureus [10]) | MIC (Mycobacterium kansasii [11]) | MIC95 [12] | MIC (Mycobacterium avium [13]) | MIC95 [14] | MIC95 (Enterococcus [15]) | MIC95 (Escherichia coli [16]) | Activity (Pichia kudriavzevii) | MIC95 (Staphylococcus aureus [17]) | other results
O=C(CN1C(=O)/C(=C/c2cc(Br)ccc2O)SC1=S)Nc1ccc(Cl)cc1 | 62.5 µM (≈ 30.2 µg/mL) | inactive | inactive | > 500 µM | 500 µM (≈ 242 µg/mL) | > 500 µM | 500 µM (≈ 242 µg/mL) | 500 µM (≈ 242 µg/mL) | 500 µM (≈ 242 µg/mL) | inactive | inactive | 500 µM (≈ 242 µg/mL) | 125 µM (≈ 60.5 µg/mL) | 500 µM (≈ 242 µg/mL) | 500 µM (≈ 242 µg/mL) | 500 µM (≈ 242 µg/mL) | 500 µM (≈ 242 µg/mL) | > 500 µM | inactive | 500 µM (≈ 242 µg/mL) | MIC [18]: 32 µM (≈ 15.5 µg/mL); MIC95 (Enterococcus [19]): 500 µM (≈ 242 µg/mL); solubility [20]: Soluble; MIC (Mycobacterium avium [21]): 500 µM (≈ 242 µg/mL); MIC (Mycobacterium kansasii [22]): 250 µM (≈ 121 µg/mL); MIC (Mycobacterium kansasii [23]): > 500 µM
O=C(CN1C(=O)CSC1=S)Nc1ccc(Cl)cc1 | 62.5 µM (≈ 18.8 µg/mL) | inactive | inactive | 500 µM (≈ 150 µg/mL) | > 500 µM | > 500 µM | 250 µM (≈ 75.2 µg/mL) | 250 µM (≈ 75.2 µg/mL) | > 500 µM | inactive | inactive | > 500 µM | 125 µM (≈ 37.6 µg/mL) | 500 µM (≈ 150 µg/mL) | 1000 µM (≈ 301 µg/mL) | > 500 µM | > 500 µM | > 500 µM | inactive | > 500 µM | MIC [18]: 32 µM (≈ 9.63 µg/mL); MIC95 (Enterococcus [19]): 500 µM (≈ 150 µg/mL); solubility [20]: Soluble; MIC (Mycobacterium avium [21]): 1000 µM (≈ 301 µg/mL); MIC (Mycobacterium kansasii [22]): 250 µM (≈ 75.2 µg/mL); MIC (Mycobacterium kansasii [23]): 500 µM (≈ 150 µg/mL)
O=C(CN1C(=O)CSC1=S)Nc1ccc([N+](=O)[O-])cc1 | 500 µM (≈ 156 µg/mL) | inactive | inactive | 500 µM (≈ 156 µg/mL) | 500 µM (≈ 156 µg/mL) | > 500 µM | 1000 µM (≈ 311 µg/mL) | 500 µM (≈ 156 µg/mL) | 500 µM (≈ 156 µg/mL) | inactive | inactive | 500 µM (≈ 156 µg/mL) | 500 µM (≈ 156 µg/mL) | 250 µM (≈ 77.8 µg/mL) | 1000 µM (≈ 311 µg/mL) | 250 µM (≈ 77.8 µg/mL) | 250 µM (≈ 77.8 µg/mL) | > 500 µM | inactive | 500 µM (≈ 156 µg/mL) | MIC [18]: 500 µM (≈ 156 µg/mL); MIC95 (Enterococcus [19]): 250 µM (≈ 77.8 µg/mL); solubility [20]: Soluble; MIC (Mycobacterium avium [21]): 1000 µM (≈ 311 µg/mL); MIC (Mycobacterium kansasii [22]): 500 µM (≈ 156 µg/mL); MIC (Mycobacterium kansasii [23]): 1000 µM (≈ 311 µg/mL)
O=C(O)CN1C(=O)/C(=C/c2cc(Br)ccc2O)SC1=S | 62.5 µM (≈ 23.4 µg/mL) | inactive | inactive | 62.5 µM (≈ 23.4 µg/mL) | 250 µM (≈ 93.6 µg/mL) | 500 µM (≈ 187 µg/mL) | 250 µM (≈ 93.6 µg/mL) | 62.5 µM (≈ 23.4 µg/mL) | 125 µM (≈ 46.8 µg/mL) | inactive | inactive | 125 µM (≈ 46.8 µg/mL) | 62.5 µM (≈ 23.4 µg/mL) | 62.5 µM (≈ 23.4 µg/mL) | 62.5 µM (≈ 23.4 µg/mL) | 62.5 µM (≈ 23.4 µg/mL) | 500 µM (≈ 187 µg/mL) | 500 µM (≈ 187 µg/mL) | inactive | 250 µM (≈ 93.6 µg/mL) | MIC [18]: 32 µM (≈ 12 µg/mL); MIC95 (Enterococcus [19]): 500 µM (≈ 187 µg/mL); solubility [20]: Soluble; MIC (Mycobacterium avium [21]): 62.5 µM (≈ 23.4 µg/mL); MIC (Mycobacterium kansasii [22]): 125 µM (≈ 46.8 µg/mL); MIC (Mycobacterium kansasii [23]): 62.5 µM (≈ 23.4 µg/mL)
